Bioassay records (PubChem)
This is a sample that favours compounds with a hit; in the whole collection about 4.5% have one here.
MrgX1 agonist = human MrgX1 receptor agonism, primary screen; Q96LB2; MrgX1-HEK293 cells, Fluo-4 calcium fluorescence, agonist mode; hits give high values; B-score at 10 µM; actives 0.44% (n = 310,000); AID 588627;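 active = calcium response B-score plate-corrected fluorescence ratio at least 3 library SD, with starting fluorescence B-score inside 5 SD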
Target sequence (Q96LB2 whole entry, looked up): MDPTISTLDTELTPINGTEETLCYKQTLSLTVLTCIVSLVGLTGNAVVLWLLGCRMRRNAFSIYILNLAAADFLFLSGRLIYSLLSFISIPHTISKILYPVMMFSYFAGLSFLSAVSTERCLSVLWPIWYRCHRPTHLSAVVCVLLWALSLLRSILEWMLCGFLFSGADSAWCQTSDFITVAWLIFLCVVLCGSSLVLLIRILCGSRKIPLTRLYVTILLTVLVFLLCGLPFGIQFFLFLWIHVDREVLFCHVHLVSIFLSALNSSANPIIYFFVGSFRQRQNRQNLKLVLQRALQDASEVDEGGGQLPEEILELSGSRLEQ
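Material – MrgX1-expressing HEK293 cells · Input – 15,000 cells seeded per well · Dosing – compound as first of three additions · Times – overnight seeding, then 1 h dark dye loading · Measured by – kinetic Fluo-4 NW fluorescence of intracellular calcium · Read-out – B-scored fluorescence response ratio · Benchmarks – positive and negative control wells on each plate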
PHOSPHO1 block = PHOSPHO1 (human) inhibition. inhibition, % at 13.3 µM. recombinant PHOSPHO1, absorbance phosphatase assay. Q8TCT1. AID 1565. actives 1.1% (n = 290,000); in the data active = inhibition above about 60%
RGS4 block = inhibitors of human RGS4; actives 0.45% (n = 310,000); B-score at 10 µM; AID 463165; P49798; HEK293 M3R/RGS4 inducible, Fluo-4 calcium flux; hits give high values; triggered by carbachol at its EC20;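 active = B-score, a plate-corrected calcium signal, over three deviations above library mean, with baseline fluorescence within five deviations of library mean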;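 note: RGS4 expression induced by doxycycline in cells with stable M3 receptor; B-score is computed from the integrated fluorescence ratio over baseline after carbachol; higher B-score means a larger calcium signal and so more RGS4 inhibition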
Target sequence (P49798 whole entry, looked up): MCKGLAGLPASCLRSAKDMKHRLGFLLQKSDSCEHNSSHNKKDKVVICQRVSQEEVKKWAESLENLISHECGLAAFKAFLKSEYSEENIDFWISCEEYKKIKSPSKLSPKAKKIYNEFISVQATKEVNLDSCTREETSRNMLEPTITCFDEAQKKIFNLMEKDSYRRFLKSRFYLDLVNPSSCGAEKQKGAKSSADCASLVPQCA
MrgX1 antagonist = antagonists of human MrgX1 receptor; AID 588676; Q96LB2; actives 1.3% (n = 310,000); B-score at 10 µM; MRGX1-HEK293 calcium flux, Fluo-4, BAM8-22 antagonism; hits give low values;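 active = calcium-response B-score plate-corrected more than 3 library SD below zero, starting fluorescence within 5 deviations, no agonist response on first addition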;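 note: peak minus trough fluorescence over baseline after final BAM8-22 challenge near maximal dose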
RGS4 pot = potentiators or activators of RGS4; AID 463111; actives 0.92% (n = 310,000); HEK293 M3R/inducible RGS4, carbachol calcium flux Fluo4; hits give low values; B-score at 10 µM;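 active = B-score of the integrated calcium signal more than 4 SD below the library mean, with starting fluorescence not abnormally high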;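 note: negative B-score means reduced calcium response which marks RGS4 activation or potentiation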
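System – HEK293 FlpIn-TREx cells, stable M3R, doxycycline-inducible RGS4 · Reagent – ECmax carbachol challenge · Times – compound preincubation 20 min at room temperature before agonist · Technique – Fluo4 fluorescence kinetic imaging of calcium · Measure – B score of integrated Fluo4 ratio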
MrgX1 PAM = allosterically activates human MrgX1 receptor signaling; Q96LB2; MrgX1-HEK293, Fluo-4 calcium flux, FDSS; hits give high values; B-score at 10 µM; actives 0.63% (n = 310,000);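 active = plate-corrected calcium response at least 3 library SD above typical, normal starting fluorescence, not activating the receptor alone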;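 note: compound read alongside a low EC10 to EC30 dose of BAM8-22 agonist; peak minus trough fluorescence over baseline measured at the second addition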
MrgX1 allo conf = human MrgX1 positive allosteric modulation, re-confirmation; actives 13% (n = 1,200); MrgX1-HEK293, Fluo-4 calcium fluorescence, FDSS; shares compounds with MrgX1 PAM; activation (ratio percentage), % at 10 µM;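 active = ratio at least 3 SD above the weak peptide control, stable starting fluorescence, no direct agonism earlier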;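 note: compound followed by low BAM8-22 agonist challenge near EC20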
HEK293 Ca flux = counter-screen for MrgX1 antagonists: effect in parental HEK293 cells; shares compounds with MrgX1 antagonist; Fluo-4 calcium fluorescence, FDSS; fluorescence ratio F(max-min)/F0 at 10 µM; actives 2% (n = 4,000); AID 624111;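 active = duplicate-averaged calcium fluorescence ratio at least three times the standard deviation of buffer wells, a nonspecific response in parental cells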
HEK293 Ca counter = activity in parental HEK293 cells without MrgX1; shares compounds with MrgX1 antagonist; parental HEK293 calcium flux, Fluo-4 fluorescence ratio; hits give high values; fluorescence ratio F(max-min)/F0 at 10 µM; actives 0.4% (n = 4,000); AID 624114;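 active = calcium fluorescence ratio, averaged over duplicates, at least 3 SD of the buffer-well ratio, meaning a nonspecific response in receptor-free cells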;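 note: untransfected parental HEK293 lacking MrgX1 used as counterscreen for MrgX1 allosteric activators; fluorescence change taken during the second addition on a kinetic imager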
HEK293 Ca cntr2 = counter-screen for MrgX1 activators: effect in parental HEK293 cells | fluorescence ratio F(max-min)/F0 at 10 µM | actives 8.7% (n = 4,000) | shares compounds with MrgX1 antagonist | AID 624115 | Fluo-4 calcium fluorescence (FDSS); hits give high values;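 active = calcium fluorescence ratio at least three times the spread of buffer wells, meaning a non-specific response in parental cells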
Starred values were filed as active, the others as inactive; i = inactive; x = not tested or not shown.

SMILES	MrgX1 agonist	PHOSPHO1 block	RGS4 block	MrgX1 antagonist	RGS4 pot	MrgX1 PAM	MrgX1 allo conf	HEK293 Ca flux	HEK293 Ca counter	HEK293 Ca cntr2
Cc1ccc(NC(=O)c2ccccc2O)cc1	i	-8	i	i	i	11*	i	i	i	i
CCS(=O)c1ccccc1C(=O)OC(C)C(=O)Nc1ccc(S(=O)(=O)N2CCCC2)cc1 (stereo not drawn)	i	x	i	i	i	i	x	x	x	x
CC(C)S(=O)(=O)c1cnc(N2CCOCC2)nc1N	i	27	i	i	i	16*	i	i	i	i
O=C(NCc1ccccn1)c1ccc(COc2ccc(Cl)cc2)o1	i	-6	i	i	i	7.3*	i	i	i	i
CCC(=O)N1CCc2cc(S(=O)(=O)NCCC(=O)NCc3ccccc3Cl)ccc21	i	40	i	i	i	i	x	x	x	x
CCOc1ccccc1NC(=O)CCS(=O)(=O)c1cccc2nonc12	i	1	x	i	x	7.5*	i	i	i	i
COc1ccc(-c2oc3ccccc3c2C(=O)Oc2ccccc2)cc1	i	15	i	i	i	8.7*	i	i	i	68*
COc1ccc(C)cc1NC(=O)CSc1nnc(COc2ccc(Cl)cc2)n1Cc1ccco1	i	23	i	i	i	i	x	x	x	x
O=C(O)c1c2c(nc3ccccc13)/C(=C/c1c(F)cccc1F)CCC2	i	12	i	i	i	8.2*	i	i	i	i
CC(=O)c1ccc(OCCCC(=O)N2CCN(S(=O)(=O)c3ccc(C(C)C)cc3)CC2)cc1	i	x	i	i	i	i	x	x	x	x
Cc1ccc(CNC(=O)C2CCC(=O)N(C3CC3)C2)cc1 (stereo not drawn)	i	46	i	i	i	i	x	x	x	x
O=C(NCCNC(=O)c1cc(Cl)ccc1Cl)c1ccccn1	i	-7	i	i	i	9.3*	i	i	i	77*
CC(=O)N1CCN(C2=Nc3cccc4cccc2c34)CC1	i	-18	i	i	i	i	x	x	x	x
Cc1ccc(S(=O)(=O)Nc2c(C)cc(C)nc2Cl)cc1	i	16	i	i	i	i	x	x	x	x
Cc1ccc(N=Cc2sc(O)c3ccccc23)c(C)c1	i	10	i	i	i	i	x	x	x	x
Cc1cccc(NC2=NC(=S)N(c3cccc(C(=O)O)c3)C23CCCCC3)c1	i	-32	i	i	i	i	x	x	x	x
O=[N+]([O-])c1ccc(Oc2ccc(S(=O)(=O)N3CCOCC3)cc2)cc1	i	17	i	i	i	i	x	x	x	x
COc1ccc(-c2cn3c(C)c(C(=O)N4CCCc5ccccc54)sc3n2)cc1	i	x	i	i	i	8*	i	i	i	i
NC1=NC[C@H](Cc2ccc(O)cc2)N1CCCCC1CCCCC1	i	35	i	i	i	9.3*	i	i	i	i
Cc1ccn2cc(-c3ccc(Br)cc3)nc2c1	i	-1	i	i	i	15*	i	i	i	i
CC1CCCCC1Nc1nc2ccc(Cl)cc2n2cnnc12 (stereo not drawn)	i	44	i	i	i	9.2*	i	i	i	i
Cc1ccc(C)n1-n1c(C)nc2sc(-c3ccccc3)cc2c1=O	i	3	i	i	i	19*	i	i	i	i
CCC(C)NCCOCCSc1ccc(Cl)cc1 (stereo not drawn)	i	11	i	i	i	i	x	x	x	x
Oc1ccc(Cl)cc1-c1cc(-c2ccco2)[nH]n1	i	0	i	i	i	i	x	x	x	x
CN1CCC(=C2c3ccccc3C=Cc3ccccc32)CC1	i	4	i	i	i	i	x	x	x	x
SMILES	MrgX1 agonist	PHOSPHO1 block	RGS4 block	MrgX1 antagonist	RGS4 pot	MrgX1 PAM	MrgX1 allo conf	HEK293 Ca flux	HEK293 Ca counter	HEK293 Ca cntr2
Cc1ccc(-c2cc(N)n(-c3ccc(C)cc3)n2)cc1	i	6	i	i	i	7.2*	i	i	i	i
CCc1ccccc1NC(=O)CN(C)C(=O)CSc1nn(-c2ccc(F)cc2)c(=S)s1	i	-1	i	i	i	i	x	x	x	x
CNC(=O)[C@H]1O[C@@H](n2cnc3c(NCc4cccc(I)c4)ncnc32)[C@H](O)[C@@H]1O	i	x	x	i	x	10*	i	i	i	i
Cc1ccc(S(=O)(=O)N2CCCC2C(=O)OCC(=O)Nc2ccc3c(c2)OCO3)cc1 (stereo not drawn)	i	-2	i	i	i	17*	i	i	i	i
CC(C)(C)OC(=O)CN1C(=O)S/C(=C\c2ccc(-c3cccc(C(=O)O)c3)o2)C1=O	i	8	i	i	i	i	x	x	x	x
CN(C(=O)c1ccc2c(c1)SC1=NS(=O)(=O)CCN12)C(c1ccccc1)c1ccccc1	i	-21	i	i	i	i	x	x	x	x
O=C(CNCC1CCCO1)Nc1ccccc1N1CCCCCC1 (stereo not drawn)	i	37	i	i	i	6.9*	i	i	i	i
COc1ccccc1C(O)(c1ccccc1)C(CN1CCOCC1)c1ccccc1 (stereo not drawn)	i	-23	i	i	i	9.1*	i	i	i	i
Cc1c(N=CC=Nc2c(C)n(C)n(-c3ccccc3)c2=O)c(=O)n(-c2ccccc2)n1C	x	0	x	x	x	x	x	x	x	x
CCN(CC)C(=O)C(=O)c1c(-c2ccccc2)[nH]c2ccccc12	i	-26	i	i	i	15*	i	i	i	i
CCOC(=O)c1c(C)n(S(=O)(=O)c2ccc(C)cc2)c2ccc(O)c(C(=O)O)c12	i	28	i	i	i	i	x	x	x	x
Cc1ccc2cc(C(c3nnnn3C3CCCC3)N(Cc3ccccc3)Cc3ccco3)c(=O)[nH]c2c1 (stereo not drawn)	i	34	i	i	i	i	x	x	x	x
